Reference: BindingDB's records for doi:10.1021/jm960807v (University of Florence, 1997)
pIC50: −log10 of the molar value.

Biological target: T1, 3-oxo-5-alpha-steroid 4-dehydrogenase 2 (Homo sapiens, UniProt P31213)
T1 sequence (P31213 whole entry): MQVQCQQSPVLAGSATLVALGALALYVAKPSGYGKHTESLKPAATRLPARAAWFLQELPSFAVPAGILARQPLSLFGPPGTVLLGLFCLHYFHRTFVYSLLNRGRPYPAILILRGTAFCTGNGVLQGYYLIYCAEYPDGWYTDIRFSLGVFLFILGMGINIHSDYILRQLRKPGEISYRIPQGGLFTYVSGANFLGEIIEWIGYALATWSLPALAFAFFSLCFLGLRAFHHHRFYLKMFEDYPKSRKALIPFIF
Experiment: Inhibitory activity against 5-alpha Reductase-2 on human prostate homogenates from surgically derived benign hyperplastic tissue
Outline: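 Benign hyperplastic human prostate tissue, stored at -80 °C, was homogenized near 0 °C in 50 mM TRIS pH 7.4 with salts, nicotinamide and sucrose, spun at 200g, and the combined supernatants were used. Homogenate (0.1 mg protein) was incubated with 30 nM testosterone (9% [3H]) and 0.3 mM NADPH for 30 min at 37 °C, with the inhibitor added alongside the substrate. Inhibitor range was 10⁻¹⁰–10⁻⁵ M. DHT conversion was read by TLC and scintillation, in duplicate.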

Structure (SMILES)	pIC50
C[C@]12CCC3=C4C(=O)CCN=C4CCC3[C@@H]1CCC2=O (some centres not stated)	< 4.00
C[C@]12CC=C3[C@@H](CCC4=CC(=O)CCN43)C1CCC2=O (some centres not stated)	5.34
